In the library only some 5.9% were active in any assay of this set; here they are far more common.
Measles CPE: compounds protecting cells from measles virus cytopathic effect, primary screen, measles RdRp inhibitor project, single point, MLSMR library, absorbance; Measles virus-infected cells, CPE protection; protection (pct of control), % at 4 µM; 1.5% of 140,000 active; AID 841, 2007; in the data active = protection mostly above about 24%, no sharp cut-off; inactive = mostly below about 26%
Cav3 T inh: Cav3.2 calcium influx blockers – cell-based, Fluo-4 calcium fluorescence, FDSS, MLSMR library, primary screen; Cav3.2-expressing cells; stronger effect = lower value; B-score at 10 µM; 4% of 100,000 active; AID 449739, 2010;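 active = single-dose well whose peak fluorescence ratio is a statistical outlier from its plate by either plate-standardised score or position-corrected B-score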
Phagocyt inh: inhibitors of macrophage phagocytosis, primary screen, imaging, J774A.1 cells, IgG beads | J774A.1 macrophage IgG-bead phagocytosis | inhibition, % at 5 µM | 0.07% of 110,000 active;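 active = inhibition above the mean of the plate negative controls plus 5 SD, cut at about 13% in these data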;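 also: phagocytic index as fraction of beads internalized from green versus red external bead signal; plate controls were DMSO negative control for no effect and cytochalasin-D positive control for full effect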
hDAT+cocaine: changed hDAT dopamine uptake under cocaine IC80, either direction, primary screen, cocaine antagonist project, cell-based, LLC-PK1 hDAT, [14C]-dopamine uptake, MLSMR | 1.3% of 110,000 active | AID 449768, 2010 | B-score at 10 µM | LLC-PK1 hDAT cells, [14C]-dopamine uptake with cocaine IC80; actives deviate in either direction;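 active = Z score or B-score, a plate-position-corrected score, falls beyond the plate's 99.7% confidence bounds, in either direction; inactive = both scores lie inside the 99.7% bounds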;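 also: scored against the spread of the other compound wells on the same plate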
PTK2B oligo ant: antagonists of Pyk2 self-association, primary screen, Q293 cells, FERM NanoBiT luminescence, HTS | z-score (the deposit names both 25 µM and 10 µM) | stronger effect = lower value | 0.83% of 99,000 active | Protein-tyrosine kinase 2-beta (Homo sapiens), Q14289;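 active = Z-score of -3 or lower, scaled per plate to the spread of control and sample wells; inactive = z-score above -3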;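 also: negative z-score means lost luminescence so less FERM oligomerization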
HIV Rev-RRE inh: HIV-1 Rev-RRE binding inhibitors, primary screen, biochemical, FRET, protein-RNA interaction | 0.79% of 97,000 active | inhibition, % at 8 µM | Rev peptide-RRE RNA binding;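 active = inhibition above the screen-wide mean plus 3 SD, cut at about 35% in these data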;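 also: 0% = median DMSO wells and 100% = median Neomycin B control wells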
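System: Cy5-labelled duplex RRE RNA binding fluorescein-labelled HIV Rev peptide; Signal: fluorescein-to-Cy5 FRET, 480 nm excitation; Also added: labelled Rev peptide; Compound: one concentration, 8 µM nominal; Buffer or medium: HEPES pH 7.5 salt buffer with EDTA; Read-out: % inhibition of FRET ratio versus controls; Schedule: 5 min preincubation and 15 min binding, 25 °C.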
The depositor's hits bear a star; . = not tested or not shown.

SMILES | Measles CPE | Cav3 T inh | Phagocyt inh | hDAT+cocaine | PTK2B oligo ant | HIV Rev-RRE inh
CCn1cc(C(=O)NC2CCC(C)CC2)c(=O)c2cc(S(=O)(=O)N3CCCCC3)ccc21 (stereo not given) | 91* | -7.2* | 0 | 2.2* | . | 9
COC(=O)NC(=S)N1CCOCC1 | 7 | . | 0 | . | . | .
Nc1nnc(SCC(=O)c2ccccc2)s1 | 9 | 0.37 | -1 | -0.86 | 1.5 | 5
O=c1c2cn[nH]c2nc(SCc2ccc3c(c2)OCCO3)n1-c1ccccc1 | 10 | -3.4 | -1 | -0.038 | -3.7* | -2
Oc1ccc(-c2n[nH]c(=S)n2-c2ccc3c(c2)OCCO3)c(O)c1 | 60* | . | -3 | . | . | .
CC(C)Oc1ccc(C(=O)Nc2ccc(Cl)c(S(=O)(=O)Nc3ccc(Cl)cc3)c2)cc1 | 7 | . | -2 | . | -0.1 | .
COc1ccc(-n2c(SCc3ccc(C#N)cc3)nnc2-c2ccccn2)cc1 | 27 | 0.91 | 0 | 1 | -0.71 | 7
COc1cc(C(=O)NC2CCCNC2)cc(OC)c1OC (stereo not given) | . | 0.24 | . | 0.093 | . | .
CCC(C)(C)NC(=O)C(c1ccc(C)cc1)N(Cc1ccco1)C(=O)CCC(=O)Nc1nccs1 (stereo not given) | 15 | -4.8* | 0 | -0.47 | 0.97 | 2
CCOc1ccc(C2C=C(c3ccc(F)cc3)Nc3ncnn32)cc1 (stereo not given) | 4 | -0.72 | -1 | -0.13 | 1.2 | 57*
CS(=O)(=O)Nc1nnc(SCC(=O)N(c2ccccc2)c2ccccc2)s1 | 19 | . | -5 | . | . | .
Cc1ccc(NC(=O)N(Cc2cccnc2)Cc2ccco2)cc1C | 9 | 2 | 1 | -0.11 | 0.01 | -1
C=CCSc1ncccc1C(=O)NCc1ccccc1 | 80* | -0.04 | -3 | -1 | -1.2 | 2
CC(C)C1N=C2c3ccccc3N=C(SCc3cc(=O)n4cc(Cl)ccc4n3)N2C1=O (stereo not given) | 14 | 1.8 | 0 | -7.1* | -0.58 | 13
O=C(NC(=S)N1CCN(c2ccc([N+](=O)[O-])cc2Cl)CC1)c1ccco1 | 11 | . | -12 | . | . | .
Cc1ccc2c(CC(=O)N3CCN(S(=O)(=O)c4ccc5c(c4)OCCO5)CC3)coc2c1 | 8 | -5.6* | -2 | 0.34 | -1.2 | 7
O=C(NC1CCCC1)C(c1ccc(F)cc1)N(Cc1ccccc1Cl)C(=O)CCl (stereo not given) | 6 | . | -9 | . | . | .
CN1CC=C2C(C#N)=C(N)C(C#N)(C#N)C(c3cccc(Cl)c3Cl)C2C1 (stereo not given) | 13 | -0.24 | 3 | -0.72 | -0.17 | .
O=C(Nc1cccc(-c2nnc(-c3ccccc3)o2)c1)c1ccc(Br)o1 | 10 | -0.95 | 0 | 0.89 | -3.1* | 2
Cc1c(/C=C/C(=O)c2ccc(O)cc2)cnn1C | 42* | . | -11 | . | 0.47 | .
CC(C)OCCCN1C=C2C(=O)C(C)(OC(=O)CCc3ccccc3)C(=O)C=C2C=C1c1ccc(C#N)cc1 (stereo not given) | . | 0.39 | . | 0.49 | . | .
CN=Cc1sc2ccccc2c1O | 3 | -0.054 | -2 | 0.4 | 1 | 1
COc1cccc(N=Cc2ccc(O)cc2O)c1 | 35* | -2.6 | -1 | 0.32 | -0.6 | .
COc1ccc(-n2c(Cc3cccn3C)nnc2SCC(=O)Nc2cccc(F)c2)cc1 | 14 | -4.5* | 0 | 0.93 | . | .
O=C(O)CCCN1C(=O)/C(=C/c2ccc(-c3nc4ccccc4s3)o2)SC1=S | 31 | . | 0 | . | 1.9 | 71*
CCOc1ccc(-c2nc(N)ncc2Oc2ccccc2Br)c(O)c1 | 1 | 0.04 | 0 | -0.0075 | -2.2 | 15
O=S(=O)(NCc1ccc2c(c1)OCO2)c1cccc(S(=O)(=O)N2CCOCC2)c1 | 28 | -0.57 | 0 | -0.49 | 0.94 | 6
Cc1cccc(N/C(=N\S(=O)(=O)c2ccccc2)C(F)(F)F)c1 | 6 | . | . | . | -0.01 | 9

Bioassay records as filed in PubChem.
